# Data: ChEMBL document CHEMBL2151033, “Synthesis, biological evaluation and molecular modeling of 4,6-diarylpyrimidines and diarylbenzenes as novel non-nucleosides HIV-1 reverse transcriptase inhibitors” (Eur J Med Chem, 2012)
# What was measured:
# [1] = system: Human immunodeficiency virus 1; assay: Antiviral activity against wild type HIV1 3B infected in human MT4 cells assessed as inhibition of virus-induced cytopathic effect after 5 days by MTT assay; type: functional, organism-based; settings: Human immunodeficiency virus 1, 3B, MT4, 120 h
# Outline: (§1)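 Infected and mock-infected MT-4 cells (6×10^5 cells/mL, exponentially growing, spun 5 min at 220 g and resuspended) were treated with serial 5-fold compound dilutions in triplicate. Virus stock at 100-300 CCID50 was added. After 5 days, viability was read spectrophotometrically by MTT at 540 and 690 nm using the median OD of three wells. EC50 is the concentration giving 50% protection from viral cytopathic effect.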
# [2] = system: Human immunodeficiency virus 1; assay: Antiviral activity against HIV1 RES056 harbouring RT K103N/Y181C mutant infected in human MT4 cells assessed as inhibition of virus-induced cytopathic effect after 5 days by MTT assay; type: functional, organism-based; settings: Human immunodeficiency virus 1, RES056, MT4, 120 h
# Outline: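 MT-4 cells (exponentially growing, spun 5 min at 220 g, resuspended at 6×10^5 cells/mL) infected with HIV-1 RES056 (K103N + Y181C) at 100-300 CCID50, with serial 5-fold compound dilutions run in triplicate alongside mock-infected wells. Viability was read by MTT at 540 and 690 nm after 5 days, using the median OD of three wells. EC50 is the concentration giving 50% protection from viral cytopathic effect.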
# [3] = Selectivity index, ratio of CC50 for human MT4 cells to EC50 for wild type HIV1 3B infected in human MT4 cells; type: toxicity, cell-based; settings: read-out: Ratio CC50/EC50
# Outline: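 Selectivity index is CC50 in mock-infected MT-4 cells divided by EC50 against HIV-1 IIIB. Both come from the 5-day MTT assay run in parallel on infected and uninfected cells with serial 5-fold dilutions in triplicate.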
# [4] = system: Human immunodeficiency virus 2; assay: Antiviral activity against HIV2 ROD infected in human MT4 cells assessed as inhibition of virus-induced cytopathic effect after 5 days by MTT assay; type: functional, organism-based; settings: Human immunodeficiency virus 2, ISOLATE ROD, MT4, 120 h; outline: as §1
# [5] = Cytotoxicity against human MT4 cells assessed as decrease in cell viability after 5 days by MTT assay; type: cell-based
# Outline: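 Uninfected, mock-treated MT-4 cells (6×10^5 cells/mL) were exposed to serial 5-fold compound dilutions in triplicate wells, run alongside the infected series. After 5 days, MTT reduction was read at 540 and 690 nm using the median OD of three wells. CC50 is the concentration that reduces OD540 of the mock-infected control by 50%.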
# [6] = system: Human immunodeficiency virus 1; assay: Ratio of nevirapine EC50 to compound EC50 for wild type HIV1 3B infected in human MT4 cells; type: functional
# [7] = system: Human immunodeficiency virus 1; assay: Ratio of delavirdine EC50 to compound EC50 for wild type HIV1 3B infected in human MT4 cells; type: functional
Structure (SMILES),EC50 [1] [µM],EC50 [2] [µM],selectivity ratio [3],EC50 [4] [µM],CC50 at 120 h [5] [µM],Ratio EC50 [6],Ratio EC50 [7]
Cc1cc(C)c(Nc2cc(Oc3c(C)cc(C)cc3C)ncn2)c(C)c1,> 38.5,> 38.5,< 1,> 38.5,38.2,–,–
Cc1cc(C)c(Oc2cc(Nc3ccc(C#N)cc3)ncn2)c(C)c1,0.049,> 42.2,870,> 42.2,42.2,2,11
Cc1cc(C)c(Nc2cc(Oc3c(C)cc(C#N)cc3C)ncn2)c(C)c1,5.25,> 37.5,7,> 37.5,37.5,–,–
Cc1cc(C)c(Nc2cccc(Nc3ccc(C#N)cc3)c2)c(C)c1,0.398,> 220,≥ 552,> 220,≥ 220,–,1.5
Cc1cc(C)c(Oc2cccc(Nc3ccc(C#N)cc3)c2)c(C)c1,0.599,> 52.6,65,> 52.6,52.6,–,–
Cc1cc(C)c(Nc2cccc(Oc3c(C)cc(C)cc3C)c2)c(C)c1,> 43.6,–,< 1,> 43.6,43.6,–,–
Cc1cc(C#N)cc(C)c1Oc1cc(Nc2ccc(C#N)cc2)ncn1,0.381,> 292,≥ 740,> 292,> 292,–,1.5
CC(C)Nc1cccnc1N1CCN(C(=O)c2cc3cc(NS(C)(=O)=O)ccc3[nH]2)CC1 [DELAVIRDINE],0.548,> 4.39,> 8,–,> 4.39,–,–
Cc1cc(C#N)cc(C)c1Oc1nc(Nc2ccc(C#N)cc2)nc(N)c1Br [ETRAVIRINE],–,–,12900,> 27.8,–,–,–
Cc1ccnc2c1NC(=O)c1cccnc1N2C1CC1 [NEVIRAPINE],0.097,≥ 7.6,> 155,–,> 15,–,–
Cc1cn([C@H]2C[C@H](N=[N+]=[N-])[C@@H](CO)O2)c(=O)[nH]c1=O [ZIDOVUDINE],0.008,0.006,> 12000,–,> 93.6,–,–
